High-throughput results deposited in PubChem BioAssay by Johns Hopkins Ion Channel Center.
Hits are enriched below; roughly 3.8% of the tested compounds scored in any of these assays.
KCNK9 block – blocks the human KCNK9 two-pore domain potassium channel | Q9NPC2 | HEK293 KCNK9, FluxOR thallium flux fluorescence; hits give low values | B-score at 10 µM | 310,000 tested, 1.2% active | AID 488922;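 active = ratio B-score over 3 SD below the library mean, with starting fluorescence within 5 SD of its mean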;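 note: negative B-score means less thallium flux so channel inhibition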
KCNQ1 inh – blocks the human KCNQ1 potassium channel | 310,000 tested, 1.3% active | CHO-K1 KCNQ1, FluxOR thallium flux fluorescence; hits give high values | AID 2642 | B-score at 10 µM | P51787;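 active = compounds whose thallium flux B-score, printed positive for inhibition, exceeds three library SD while starting fluorescence stays within three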;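 note: channel opened by potassium depolarization with thallium stimulus after 20 min compound exposure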
Kir21 block – Kir2.1 (mouse) channel inhibition; HEK293-Kir2.1, FluxOR thallium flux fluorescence; hits give low values; B-score at 10 µM; 310,000 tested, 0.85% active;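 active = fluorescence ratio B-score at or below minus 3 SD of library scores, with starting-brightness B-score within 2 SD, cut at about -4.2 in these data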;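 note: channel flux triggered by added potassium and thallium sulfate stimulus; B-score of peak minus minimum fluorescence over baseline after thallium stimulus; more negative B-score means stronger Kir2.1 block with less thallium influx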
hERG protect – shields human hERG channel from block by proarrhythmic agents; Q12809; CHO-hERG, FluxOR thallium flux, dofetilide IC70 present; activation (rescue from dofetilide block), less the hit threshold, % at 10 µM; 310,000 tested, 0.51% active; AID 1511;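 active = activation above the mean of controls blocked by dofetilide plus 5 SD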;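 note: thallium influx through hERG after potassium depolarization seen as dye fluorescence rise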
KCNK3 block – human KCNK3 channel inhibition, primary screen. O14649. CHO-KCNK3 thallium flux, FluxOR fluorescence; hits give low values. B-score at 10 µM. 340,000 tested, 0.84% active. AID 602410;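 active = B-score under library mean minus 4 SD, starting fluorescence ratio at most library mean plus 5 SD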;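 note: more negative B-score means stronger inhibition of thallium flux through KCNK3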
Target sequence (O14649 whole entry, looked up): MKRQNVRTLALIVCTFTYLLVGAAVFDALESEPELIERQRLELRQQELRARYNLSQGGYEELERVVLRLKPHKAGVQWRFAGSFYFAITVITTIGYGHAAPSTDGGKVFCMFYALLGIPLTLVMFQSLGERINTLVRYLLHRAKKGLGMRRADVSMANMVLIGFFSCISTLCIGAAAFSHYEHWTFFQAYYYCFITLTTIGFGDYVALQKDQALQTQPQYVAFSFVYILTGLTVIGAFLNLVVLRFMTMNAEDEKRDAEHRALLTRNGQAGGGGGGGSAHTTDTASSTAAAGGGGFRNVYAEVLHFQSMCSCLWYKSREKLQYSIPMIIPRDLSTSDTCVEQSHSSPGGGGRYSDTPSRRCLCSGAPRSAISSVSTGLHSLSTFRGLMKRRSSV
KCNQ1 pot – human KCNQ1 channel potentiation or activation; CHO-K1 KCNQ1, thallium flux FluxOR fluorescence; hits give high values; 310,000 tested, 0.35% active; AID 2648; B-score at 10 µM;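 active = fluorescence ratio B-score, a plate-corrected score, at least three library SD, with initial intensity B-score within 5 SD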
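Test system: CHO-K1 cells stably expressing KCNQ1 / Medium: assay buffer / Also added: depolarizing K+/Tl+ stimulus, K2SO4 and Tl2SO4 each 12.5 mM in 5x stock / Incubation: 90 min dye loading and 20 min compound exposure, both at room temperature / Signal: thallium influx via FluxOR fluorescence, kinetic imaging / Evaluation: B score of baseline-normalized fluorescence ratio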
Starred values were filed as active, the others as inactive; i = inactive; . = no result shown.

SMILES	KCNK9 block	KCNQ1 inh	Kir21 block	hERG protect	KCNK3 block	KCNQ1 pot
NC(=O)c1ccccc1NC(=O)COC(=O)CSCc1cccc(Cl)c1	.	.	.	.	i	.
Cc1cc(Cl)ccc1OC(C)C(=O)Nc1cnn(CCCC(=O)O)c1 (stereo unspecified)	i	i	-0.25	-2	i	i
CC1CCN(CC(=O)Nc2cccc(C(=O)Nc3cccc(C(F)(F)F)c3)c2)CC1	i	i	-0.27	-15	i	i
CCOC(=O)C1CCCN(C/C(O)=C(\C#N)c2nc(-c3ccc(Cl)cc3)cs2)C1 (stereo unspecified)	i	i	-0.08	-13	i	i
CCN(CC)CCCN1C(=O)c2oc3ccccc3c(=O)c2C1c1cccs1 (stereo unspecified)	i	i	-0.1	26*	.	15*
CCCC(=O)OCCNc1cc(Sc2nccn2C)c2nonc2c1[N+](=O)[O-]	i	i	-6.3*	-32	i	i
Cn1nccc1C(=O)N1CCN(c2ccccc2Cl)CC1	i	i	1.1	-7	i	i
COc1cc(C(=O)NC(=S)N(CCC#N)Cc2cccnc2)cc(OC)c1OC	.	.	.	.	i	.
O=c1oc2cc(Oc3ccc(C(F)(F)F)cc3[N+](=O)[O-])ccc2c2c1CCC2	i	i	0.17	-7	i	i
CCN(CC)c1nc2ccccc2nc1-n1nc(C)cc1C	i	i	-4.3*	-9	i	i
Cc1ccc(-c2csc(NC(=S)NC(=O)c3ccco3)n2)cc1	i	i	1	-5	i	28*
Cc1cccc(OCCC(=O)Nc2ccc(C)c(S(=O)(=O)N3CCOCC3)c2)c1	.	.	.	.	i	.
COc1ccc(S(=O)(=O)n2nc(OC(=O)c3ccccc3Br)cc2N)cc1	i	i	0.96	-9	-9.1*	i
COc1ccc(CN2CCN(CC(O)Cn3c4ccccc4c4ccccc43)CC2)cc1 (stereo unspecified)	i	i	-4.4*	-25	i	i
N#CC1=C(N)C(C#N)(C#N)C(c2cccnc2)C2CC(c3ccccc3)CC=C12 (stereo unspecified)	i	i	1.4	-5	i	i
c1ccc2c(c1)oc1c(Nc3ccc(CN4CCOCC4)cc3)ncnc12	i	i	-5*	-15	i	i
O=C(Nc1ccc(S(=O)(=O)Nc2cnc3ccccc3n2)cc1)c1ccc(Cl)cc1Cl	i	i	1.3	-4	i	i
O=c1[nH]c(C2CC2)nc2sc3c(c12)CCCC3	i	i	-0.03	-6	i	i
CCNC(=O)CSc1nnc(-c2cccc(S(=O)(=O)N(CC)CC)c2)n1CCc1ccccc1	i	i	0.02	-8	i	i
COc1ccc(N=C2S/C(=C\c3ccc(OC(C)C(=O)O)c(OC)c3)C(=O)N2CCc2c[nH]c3ccccc23)cc1 (stereo unspecified)	i	11*	-0.78	-14	i	i
Cc1ccc(C(C(=O)Nc2ccc3c(c2)OCO3)N(C)C(=O)/C=C\c2ccc3c(c2)OCO3)cc1 (stereo unspecified)	i	i	1.1	-3	i	i
N#CC(C#N)=C(Nc1ccc(F)cc1)SCc1cccc(Br)c1	i	7*	-3.2	-21	i	i
COc1ccc(Nc2nc(N3CCN(S(C)(=O)=O)CC3)nc3ccccc23)c(OC)c1	i	i	0.03	-7	i	i
COc1ccc(-c2csc(=Nc3c(C)n(C)n(-c4ccccc4)c3=O)n2C(C)(C)C)cc1	i	i	-0.84	5.1*	i	i
Cc1nn(-c2ccccc2)c2ncc(C(=O)c3cc(Cl)ccc3O)cc12	i	i	-0.69	-7	i	i
SMILES	KCNK9 block	KCNQ1 inh	Kir21 block	hERG protect	KCNK3 block	KCNQ1 pot
Cn1nnnc1SCC(=O)NC1CCCc2ccccc21 (stereo unspecified)	i	i	0.32	6.3*	i	i
CCOC(=O)c1c(NC(=O)C(C)NCc2ccco2)sc2c1CCC(C)C2 (stereo unspecified)	i	6*	0.52	-11	i	i
Cc1[nH]c2ccccc2c1SCC(=O)N1CCCc2ccccc21	i	6*	-7.8*	-24	i	i
Cn1nc(C(=O)Nc2ccccc2Cl)cc1C(=O)Nc1ccccc1Cl	i	i	1.6	-8	i	i
CCOc1ccc(C(=O)NCC(=O)NCCSc2ccc(Br)cc2)cc1OCC	.	.	.	.	-9.8*	.
CC(C)NC(=S)N/N=C1\CCCCc2ccccc21	i	i	-2.2	0	i	i
COc1cc(CNCc2ccc(SC)cc2)cc(OC)c1	i	i	-5.2*	-7	i	i
COc1ccc(Cl)cc1-c1n[nH]c(=S)n1Cc1ccccc1	i	i	-4.3*	-5	i	i
COc1ccc(C(=O)NNC(=O)C(=O)Nc2cccc3ccccc23)cc1	i	i	-0.14	31*	i	34*
O=c1[nH]c2cc3ccccc3cc2nc1C(F)(F)F	i	i	-1.3	0	i	i
CCCC1=Nc2cc(C(=O)N3CCN(c4ccccn4)CC3)ccc2Sc2ccc(C)cc21	i	7*	-0.32	-19	i	i
Cc1ccc(OCCCCN2CCC(C)CC2)c(Br)c1	i	i	-6*	-11	i	i
O=C(N/N=C/c1ccc(N2CCOCC2)cc1)c1ccncc1	.	.	.	.	i	.
Cc1ccccc1N1C(=O)c2sc3nc4c(c(=O)n3c2C1=O)CCC4	i	i	0.57	-11	i	i
CC1=C(C(=O)Nc2ccc(CC(=O)NCc3ccccc3C)cc2)SCCO1	i	i	0.47	-10	i	i
CCN(c1ccccc1)S(=O)(=O)c1ccc2[nH]c(=O)c(=O)[nH]c2c1	i	i	-1	-4	i	i
CC(NC(=O)/C(C#N)=C/c1ccc(Cl)c([N+](=O)[O-])c1)c1ccccc1 (stereo unspecified)	i	i	-5.5*	-18	.	i
S=c1nc(-c2ccccc2)[nH]c2ccc(Br)cc12	i	i	-0.61	59*	i	101*
COC(=O)CSc1ccc(-c2nc3ccc(C)cc3[nH]2)cn1	i	i	-0.72	-26	i	i
CCN(CC)S(=O)(=O)c1ccc2c(c1)N(CC(=O)NCc1ccco1)C(=O)CO2	i	i	-0.91	-6	i	i
Cc1ccc(N=Cc2nc(-c3ccc(C)cc3)oc2O)cc1	i	i	0.92	-17	i	i
Nn1c(SCC(=O)Nc2cc(S(=O)(=O)N3CCOCC3)ccc2Cl)nnc1-c1cccnc1	i	i	0.93	-5	i	i
CCN(CC)C(=O)CSc1ncnc2c1nnn2-c1ccc(OC)cc1	i	i	0.34	-10	i	i
